Experimental data reported in ChEMBL document CHEMBL4689842, “EUbOPEN Chemogenomics Library wave 1” (2021).

System: U2OS
Experiment: Multiplex assay against U2OS
Format: toxicity, cell-based
Details: human
Outline: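 Hoechst33342, BioTracker Green Microtubule Cytoskeleton Dye, MitoTracker Red and Annexin V Alexa Fluor 680 were added to live cells at seeding, and imaging on a CQ1 microscope at 37°C and 5% CO2 followed compound addition. Gating by CellPathfinder machine learning separated cells into Hoechst high-intensity objects or normal cells, then normal cells into healthy, pyknosed or fragmented nuclei, then pyknosed cells into mitotic or apoptotic. Per cents of healthy-nucleus cells are reported for the tubulin, mitochondrial-mass and membrane-permeability phenotypes.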

[1] = 12 h, 1 µM, compound concentration 1 uM, replicate 1
[2] = 12 h, 1 µM, compound concentration 1 uM, replicate 2
[3] = 12 h, 10 µM, compound concentration 10 uM, replicate 1
[4] = 12 h, 10 µM, compound concentration 10 uM, replicate 2
[5] = 24 h, 1 µM, compound concentration 1 uM, replicate 1
[6] = 24 h, 1 µM, compound concentration 1 uM, replicate 2
[7] = 24 h, 10 µM, compound concentration 10 uM, replicate 1
[8] = 24 h, 10 µM, compound concentration 10 uM, replicate 2

COc1ccc(S(=O)(=O)N(CCO)c2ccccc2CN(C)C/C=C/c2ccc(Cl)cc2)cc1.O=P(O)(O)O
Population Apoptotic (%) [1]: 57%
Population Healthy Nuclei (%) [1]: 77%
Population Hoechst High Intensity Objects (%) [1]: 2%
Population Membrane Permeable-Phenotype (%) [1]: 62%
Population Mitochondria Different-Phenotype (%) [1]: 91%
Population Mitotic Cells (%) [1]: 42%
Population Normal (%) [1]: 97%
Population Pyknosed Nuclei (%) [1]: 13%
Total Cell Count [1]: 95
Population Apoptotic (%) [2]: 84%
Population Fragmented Nuclei (%) [2]: 9%
Population Healthy Nuclei (%) [2]: 74%
Population Hoechst High Intensity Objects (%) [2]: 8%
Population Membrane Permeable-Phenotype (%) [2]: 85%
Population Mitochondria Different-Phenotype (%) [2]: 100%
Population Mitotic Cells (%) [2]: 15%
Population Normal (%) [2]: 91%
Population Pyknosed Nuclei (%) [2]: 15%
Population Tubulin-Different-Phenotype (%) [2]: 100%
Total Cell Count [2]: 118
Population Apoptotic (%) [3]: 57%
Population Fragmented Nuclei (%) [3]: 11%
Population Healthy Nuclei (%) [3]: 81%
Population Hoechst High Intensity Objects (%) [3]: 5%
Population Membrane Permeable-Phenotype (%) [3]: 47%
Population Mitochondria Different-Phenotype (%) [3]: 20%
Population Mitotic Cells (%) [3]: 42%
Population Normal (%) [3]: 94%
Population Pyknosed Nuclei (%) [3]: 7%
Population Tubulin-Different-Phenotype (%) [3]: 28%
Total Cell Count [3]: 170
Population Apoptotic (%) [4]: 0%
Population Fragmented Nuclei (%) [4]: 10%
Population Healthy Nuclei (%) [4]: 89%
Population Hoechst High Intensity Objects (%) [4]: 16%
Population Membrane Permeable-Phenotype (%) [4]: 33%
Population Mitochondria Different-Phenotype (%) [4]: 16%
Population Mitotic Cells (%) [4]: 0%
Population Normal (%) [4]: 83%
Population Pyknosed Nuclei (%) [4]: 0%
Population Tubulin-Different-Phenotype (%) [4]: 12%
Total Cell Count [4]: 88
Population Apoptotic (%) [5]: 69%
Population Fragmented Nuclei (%) [5]: 14%
Population Healthy Nuclei (%) [5]: 63%
Population Hoechst High Intensity Objects (%) [5]: 3%
Population Membrane Permeable-Phenotype (%) [5]: 84%
Population Mitochondria Different-Phenotype (%) [5]: 100%
Population Mitotic Cells (%) [5]: 30%
Population Normal (%) [5]: 96%
Population Pyknosed Nuclei (%) [5]: 21%
Population Tubulin-Different-Phenotype (%) [5]: 100%
Total Cell Count [5]: 125
Population Apoptotic (%) [6]: 95%
Population Fragmented Nuclei (%) [6]: 16%
Population Healthy Nuclei (%) [6]: 58%
Population Hoechst High Intensity Objects (%) [6]: 8%
Population Membrane Permeable-Phenotype (%) [6]: 94%
Population Mitochondria Different-Phenotype (%) [6]: 98%
Population Mitotic Cells (%) [6]: 4%
Population Normal (%) [6]: 91%
Population Pyknosed Nuclei (%) [6]: 24%
Population Tubulin-Different-Phenotype (%) [6]: 98%
Total Cell Count [6]: 137
Population Apoptotic (%) [7]: 62%
Population Fragmented Nuclei (%) [7]: 5%
Population Healthy Nuclei (%) [7]: 87%
Population Hoechst High Intensity Objects (%) [7]: 2%
Population Membrane Permeable-Phenotype (%) [7]: 26%
Population Mitochondria Different-Phenotype (%) [7]: 13%
Population Mitotic Cells (%) [7]: 37%
Population Normal (%) [7]: 97%
Population Pyknosed Nuclei (%) [7]: 6%
Population Tubulin-Different-Phenotype (%) [7]: 22%
Total Cell Count [7]: 173
Population Apoptotic (%) [8]: 16%
Population Fragmented Nuclei (%) [8]: 4%
Population Healthy Nuclei (%) [8]: 85%
Population Hoechst High Intensity Objects (%) [8]: 8%
Population Membrane Permeable-Phenotype (%) [8]: 17%
Population Mitochondria Different-Phenotype (%) [8]: 26%
Population Mitotic Cells (%) [8]: 83%
Population Normal (%) [8]: 91%
Population Pyknosed Nuclei (%) [8]: 9%
Population Tubulin-Different-Phenotype (%) [8]: 11%
Total Cell Count [8]: 83
